ChEMBL document CHEMBL1817649, “Structure-guided design and synthesis of P1' position 1-phenylcycloalkylamine-derived pentapeptidic BACE1 inhibitors” (Bioorg Med Chem, 2011)

How the values were obtained:
Beta-secretase 1 [1] = target: T1, Beta-secretase 1 (Homo sapiens, UniProt P56817); test: Inhibition of human recombinant BACE1 at 2 uM by FRET assay
Outline: (§1)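 Single-point screen of BACE1 inhibition, run first at the higher concentration and then at the lower one. Read-out is percent inhibition.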

Beta-secretase 1 [2] = target: T1, Beta-secretase 1; test: Inhibition of human recombinant BACE1 at 0.2 uM by FRET assay; outline: as §1
Beta-secretase 1 [3] = target: T1, Beta-secretase 1; test: Inhibition of human recombinant BACE1 by FRET assay

T1 sequence (P56817 whole entry): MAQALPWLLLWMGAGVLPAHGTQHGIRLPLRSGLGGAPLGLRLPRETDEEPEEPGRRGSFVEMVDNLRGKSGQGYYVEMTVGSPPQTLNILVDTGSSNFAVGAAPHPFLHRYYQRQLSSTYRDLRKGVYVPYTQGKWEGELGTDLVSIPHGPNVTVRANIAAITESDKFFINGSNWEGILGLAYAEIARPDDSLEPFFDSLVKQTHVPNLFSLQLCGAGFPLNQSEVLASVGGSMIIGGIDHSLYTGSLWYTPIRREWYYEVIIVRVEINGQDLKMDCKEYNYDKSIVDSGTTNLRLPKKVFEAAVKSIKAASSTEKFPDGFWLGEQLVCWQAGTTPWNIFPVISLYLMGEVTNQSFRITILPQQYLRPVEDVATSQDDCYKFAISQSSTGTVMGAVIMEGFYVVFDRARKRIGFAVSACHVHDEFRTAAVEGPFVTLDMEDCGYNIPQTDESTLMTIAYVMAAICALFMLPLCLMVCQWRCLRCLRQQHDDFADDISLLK

| Compound | inhibition (Beta-secretase 1 [1]) | inhibition (Beta-secretase 1 [2]) | IC50 (Beta-secretase 1 [3]) |
| --- | --- | --- | --- |
| CC(C)[C@H](NC(=O)[C@@H](N)CNC(=O)c1cc(O)ccc1O)C(=O)N[C@@H](CC1CCCCC1)C(=O)N[C@@H](Cc1ccccc1)[C@@H](O)C(=O)N[C@@H](C)c1ccccc1 | 89% | 54% |  |
| CC(C)C[C@H](NC(=O)[C@@H](NC(=O)[C@@H](N)CNC(=O)c1cc(O)ccc1O)C(C)C)C(=O)N[C@@H](Cc1ccccc1)[C@@H](O)C(=O)NC1(c2ccccc2)CCCCC1 | 86% | 43% |  |
| CC(C)[C@H](NC(=O)[C@@H](N)CNC(=O)c1[nH]c(=O)[nH]c(=O)c1F)C(=O)N[C@@H](CC1CCCCC1)C(=O)N[C@@H](Cc1ccccc1)[C@@H](O)C(=O)N[C@H](C)c1ccccc1 | 98% | 79% | 39.6 nM |
| CC(C)C[C@H](NC(=O)[C@@H](NC(=O)[C@@H](N)CNC(=O)c1cc(O)ccc1O)C(C)C)C(=O)N[C@@H](Cc1ccccc1)[C@@H](O)C(=O)N[C@H](C)c1ccccc1 | 87% | 44% |  |
| CC(C)C[C@H](NC(=O)[C@@H](NC(=O)[C@@H](N)CNC(=O)c1[nH]c(=O)[nH]c(=O)c1F)C(C)C)C(=O)N[C@@H](Cc1ccccc1)[C@@H](O)C(=O)NC1(c2ccccc2)CCCC1 | 99% | 86% | 11.6 nM |
| CC(C)[C@H](NC(=O)[C@@H](N)CNC(=O)c1cc(O)ccc1O)C(=O)N[C@@H](CC1CCCCC1)C(=O)N[C@@H](Cc1ccccc1)[C@@H](O)C(=O)N[C@H](C)c1ccccc1 | 88% | 51% |  |
| CC(C)[C@H](NC(=O)[C@@H](N)CNC(=O)c1[nH]c(=O)[nH]c(=O)c1F)C(=O)N[C@@H](CC1CCCCC1)C(=O)N[C@@H](Cc1ccccc1)[C@@H](O)C(=O)N[C@@H](C)c1ccccc1 | 98% | 80% | 24.2 nM |
| CC(C)[C@H](NC(=O)[C@@H](N)CNC(=O)c1cc(O)ccc1O)C(=O)N[C@@H](CC1CCCCC1)C(=O)N[C@@H](Cc1ccccc1)[C@@H](O)C(=O)NC(C)(C)c1ccccc1 | 89% | 49% |  |
| CC(C)C[C@H](NC(=O)[C@@H](NC(=O)[C@@H](N)CNC(=O)c1cc(O)ccc1O)C(C)C)C(=O)N[C@@H](Cc1ccccc1)[C@@H](O)C(=O)N[C@@H](C)c1ccccc1 | 88% | 47% |  |
| CC(C)[C@H](NC(=O)[C@@H](N)CNC(=O)c1cc(O)ccc1O)C(=O)N[C@@H](CC1CCCCC1)C(=O)N[C@@H](Cc1ccccc1)[C@@H](O)C(=O)NC1(c2ccccc2)CCN(Cc2ccccc2)CC1 | 57% |  |  |
| CC(C)C[C@H](NC(=O)[C@@H](NC(=O)[C@@H](N)CNC(=O)c1[nH]c(=O)[nH]c(=O)c1F)C(C)C)C(=O)N[C@@H](Cc1ccccc1)[C@@H](O)C(=O)NC1(c2ccccc2)CCCCC1 | 98% | 85% | 24.8 nM |
| CC(C)C[C@H](NC(=O)[C@@H](NC(=O)[C@@H](N)CNC(=O)c1cc(O)ccc1O)C(C)C)C(=O)N[C@@H](Cc1ccccc1)[C@@H](O)C(=O)NC1(c2ccccc2)CCN(Cc2ccccc2)CC1 | 59% |  |  |
| CC(C)[C@H](NC(=O)[C@@H](N)CNC(=O)c1[nH]c(=O)[nH]c(=O)c1F)C(=O)N[C@@H](CC1CCCCC1)C(=O)N[C@@H](Cc1ccccc1)[C@@H](O)C(=O)NC(C)(C)c1ccccc1 | 98% | 78% | 31.9 nM |
| CC(C)C[C@H](NC(=O)[C@@H](NC(=O)[C@@H](N)CNC(=O)c1[nH]c(=O)[nH]c(=O)c1F)C(C)C)C(=O)N[C@@H](Cc1ccccc1)[C@@H](O)C(=O)N[C@H](C)c1ccccc1 | 98% | 81% | 34.8 nM |
| CC(C)[C@H](NC(=O)[C@@H](N)CNC(=O)c1[nH]c(=O)[nH]c(=O)c1F)C(=O)N[C@@H](CC1CCCCC1)C(=O)N[C@@H](Cc1ccccc1)[C@@H](O)C(=O)NC1(c2ccccc2)CCCCC1 | 97% | 77% | 40.6 nM |
| CC(C)C[C@H](NC(=O)[C@@H](NC(=O)[C@@H](N)CNC(=O)c1cc(O)ccc1O)C(C)C)C(=O)N[C@@H](Cc1ccccc1)[C@@H](O)C(=O)NC(C)(C)c1ccccc1 | 88% | 44% |  |
| CC(C)[C@H](NC(=O)[C@@H](N)CNC(=O)c1[nH]c(=O)[nH]c(=O)c1F)C(=O)N[C@@H](CC1CCCCC1)C(=O)N[C@@H](Cc1ccccc1)[C@@H](O)C(=O)NC1(c2ccccc2)CCN(Cc2ccccc2)CC1 | 95% | 64% |  |
| CC(C)[C@H](NC(=O)[C@@H](N)CNC(=O)c1cc(O)ccc1O)C(=O)N[C@@H](CC1CCCCC1)C(=O)N[C@@H](Cc1ccccc1)[C@@H](O)C(=O)NC1(c2ccccc2)CCCC1 | 89% | 58% |  |
| CC(C)C[C@H](NC(=O)[C@@H](NC(=O)[C@@H](N)CNC(=O)c1cc(O)ccc1O)C(C)C)C(=O)N[C@@H](Cc1ccccc1)[C@@H](O)C(=O)NC1(c2ccccc2)CCCC1 | 90% | 58% |  |
| CC(C)C[C@H](NC(=O)[C@@H](NC(=O)[C@@H](N)CNC(=O)c1[nH]c(=O)[nH]c(=O)c1F)C(C)C)C(=O)N[C@@H](Cc1ccccc1)[C@@H](O)C(=O)NC(C)(C)c1ccccc1 | 98% | 83% | 27 nM |
| CC(C)C[C@H](NC(=O)[C@@H](NC(=O)[C@@H](N)CNC(=O)c1[nH]c(=O)[nH]c(=O)c1F)C(C)C)C(=O)N[C@@H](Cc1ccccc1)[C@@H](O)C(=O)NC1(c2ccccc2)CCN(Cc2ccccc2)CC1 | 93% | 59% |  |
| CC(C)[C@H](NC(=O)[C@@H](N)CNC(=O)c1cc(O)ccc1O)C(=O)N[C@@H](CC1CCCCC1)C(=O)N[C@@H](Cc1ccccc1)[C@@H](O)C(=O)NC1(c2ccccc2)CCCCC1 | 87% | 46% |  |
| CC(C)C[C@H](NC(=O)[C@@H](NC(=O)[C@@H](N)CNC(=O)c1[nH]c(=O)[nH]c(=O)c1F)C(C)C)C(=O)N[C@@H](Cc1ccccc1)[C@@H](O)C(=O)N[C@@H](C)c1ccccc1 | 99% | 83% | 20.4 nM |
| CC(C)[C@H](NC(=O)[C@@H](N)CNC(=O)c1[nH]c(=O)[nH]c(=O)c1F)C(=O)N[C@@H](CC1CCCCC1)C(=O)N[C@@H](Cc1ccccc1)[C@@H](O)C(=O)NC1(c2ccccc2)CCCC1 | 98% | 84% | 29 nM |
